# Laboratory results reported in ChEMBL document CHEMBL3243988, “Quantitative structure-activity relationships in 2,5-bis(1-aziridinyl)-p-benzoquinone derivatives against leukemia L-1210” (1979).
# Calls of active or inactive are those of the source. The calls are words filed in the database; no cut-off is given here.
# How the values were obtained:
# Assay type in all cases: functional
# [1] = tested on: L1210; assay: Antileukemic activity against mouse L1210 cells allografted in BDF1 mouse
# Outline: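 BDF1 mice inoculated intraperitoneally with 10⁵ L-1210 cells. Compounds were dissolved in dimethyl sulfoxide and diluted with sterile physiological saline for injection. Dosing was either chronic (QD days 1-12) or a single injection on day 1. Read-out was increase in life span (ILS) relative to untreated controls.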
# [2] = tested on: L1210; assay: Antileukemic activity against mouse L1210 cells allografted in BDF1 mouse assessed as concentration required to increase 40% life span administered for 1 day
# Outline: (§1)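 Single-injection schedule: BDF1 mice received 10⁵ L-1210 cells i.p. and one dose on day 1 only, with compound dissolved in DMSO and made up in sterile saline. Survival was compared with controls. MED is the dose yielding 40% ILS; OD is the dose yielding maximal ILS.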
# [3] = tested on: L1210; assay: Antileukemic activity against mouse L1210 cells allografted in BDF1 mouse assessed as concentration required to give maximum increase in life span administered for 1 day; outline: as §1
# [4] = tested on: L1210; assay: Antileukemic activity against mouse L1210 cells allografted in BDF1 mouse assessed as concentration required to increase 40% life span administered as continuous injection; conditions: read-out: MED
# Outline: (§2)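 Chronic schedule: 10⁵ L-1210 cells given i.p. to BDF1 mice, then treatment once daily on days 1-12 with compound in DMSO diluted with sterile saline. Life span was compared with controls. MED is the dose giving 40% increase in life span; OD is the dose giving maximum ILS.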
# [5] = tested on: L1210; assay: Antileukemic activity against mouse L1210 cells allografted in BDF1 mouse assessed as concentration required to give maximum increase in life span administered as continuous injection; outline: as §2
# [6] = tested on: L1210; assay: Chemotherapeutic index, ratio of antileukemic activity against mouse L1210 cells allografted in BDF1 mouse assessed as concentration required to give maximum increase in life span administered as continuous injection to antileukemic activity against mouse L1210 cells allografted in BDF1 mouse assessed as concentration required to increase 40% life span administered as continuous injection
# Outline: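 Chemotherapeutic index was taken as OD/MED on the chronic schedule (QD days 1-12) in BDF1 mice bearing 10⁵ i.p.-inoculated L-1210 cells. OD is the dose giving maximum increase in life span; MED is the dose giving 40% ILS versus controls. Compounds were given in DMSO diluted with saline.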
# [7] = tested on: L1210; assay: Antileukemic activity against mouse L1210 cells allografted in BDF1 mouse assessed as concentration required to increase 40% life span administered as qd for 12 days; outline: as §2
compound,measurement,setting,value
COC(CO)C1=C(N2CC2)C(=O)C(C(CO)OC)=C(N2CC2)C1=O (stereo unspecified),Activity,[1],Active
CC1=C(N2CC2)C(=O)C(CCC(=O)N(C)C)=C(N2CC2)C1=O,log(1/C),[2],5.09
same,log(1/C),[3],4.84
COC(COC(N)=O)C1=C(N2CC2)C(=O)C(C)=C(N2CC2)C1=O (stereo unspecified) [CARBOQUONE],minimal effective dose,[4],0.13 mg/kg
same,Activity,[5],0.7 mg/kg
same,TI,[6],5.4
CC1=C(N2CC2)C(=O)C(CCCc2ccccc2)=C(N2CC2)C1=O,log(1/C),[3],3.6
O=C1C=C(N2CC2)C(=O)C(N2CC2)=C1N1CC1 [TRIAZIQUONE],minimal effective dose,[4],0.082 mg/kg
same,Activity,[5],0.15 mg/kg
same,TI,[6],1.8
O=C1C(CCO)=C(N2CC2)C(=O)C(CCO)=C1N1CC1,log(1/C),[3],5.6
COC(CO)C1=C(N2CC2)C(=O)C(C)=C(N2CC2)C1=O (stereo unspecified),log(1/C),[7],6.9
CCOC(COC(N)=O)C1=C(N2CC2)C(=O)C(CC)=C(N2CC2)C1=O (stereo unspecified),log(1/C),[2],5.4
COC(COC(N)=O)C1=C(N2CC2)C(=O)C(C(COC(N)=O)OC)=C(N2CC2)C1=O (stereo unspecified),Activity,[1],Active
CO[C@@]12[C@H](COC(N)=O)C3=C(C(=O)C(C)=C(N)C3=O)N1C[C@@H]1N[C@@H]12 [MITOMYCIN],minimal effective dose,[4],0.9 mg/kg
same,Activity,[5],2 mg/kg
same,TI,[6],2.2
CCC(COC(N)=O)C1=C(N2CC2)C(=O)C(C)=C(N2CC2)C1=O (stereo unspecified),log(1/C),[3],5.2
CC1=C(N2CC2)C(=O)C(C(C)C)=C(N2CC2)C1=O,log(1/C),[7],5.6
COC(CO[C@@H]1O[C@H](COC(C)=O)[C@@H](OC(C)=O)[C@H](OC(C)=O)[C@H]1OC(C)=O)C1=C(N2CC2)C(=O)C(C)=C(N2CC2)C1=O (stereo partly specified),Activity,[1],Active
CCCC1=C(N2CC2)C(=O)C(CCOC(N)=O)=C(N2CC2)C1=O,log(1/C),[2],4.9
